According to ChEMBL document CHEMBL1140738, “New trisubstituted 1,2,4-triazole derivatives as potent ghrelin receptor antagonists. 3. Synthesis and pharmacological in vitro and in vivo evaluations” (J Med Chem, 2008):
Calls of active or inactive are those of the source. No cut-off for these calls is given here. Where a SMILES comes first, the peptide text is derived from it. [ ]: non-standard residue; d: D form. dTrp(2-Me) = Cc1[nH]c2ccccc2c1C[C@@H](N)C(=O)O

Columns and labels:
[1] = molecular target: T1, Growth hormone secretagogue receptor type 1 (Homo sapiens, UniProt Q92847); assay: Displacement of 125I]-His9-ghrelin from human GHSR1a expressed in LLCPK1 cells; format: cell-based, LLC-PK1
Procedure, shortened: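 Competition binding with membranes from LLC PK-1 cells transiently transfected with human GHS-R1a, incubated with 125I-His9-ghrelin and increasing concentrations of compound.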

[2] = molecular target: T1, Growth hormone secretagogue receptor type 1; assay: Antagonist activity at GHSR1a expressed in CHO cells assessed as inhibition of ghrelin induced accumulation of intracellular calcium; format: functional, cell-based
Procedure, shortened: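 Antagonism measured in CHO cells transiently transfected with GHS-R1a: ghrelin dose-response curves of [Ca2+]i accumulation (fluorescence) run in the presence of various concentrations of test compound.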

[3] = molecular target: T1, Growth hormone secretagogue receptor type 1; assay: Agonist activity at GHSR1a expressed in CHO cells assessed as accumulation of intracellular calcium level at 10 uM relative to ghrelin; format: functional, cell-based
Procedure, shortened: (§1)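 CHO cells transiently expressing GHS-R1a; intracellular Ca2+ accumulation read as fluorescence output. Increasing agonist concentrations were tested for dose-response; single-point activation at 10^-5 M is expressed as percent of the maximal response to ghrelin at 10^-7 M (100%).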

[4] = tested on: Rattus norvegicus; assay: Effect on growth hormone secretion in infant rat at 80 ug/kg, sc at 160 ug/kg, sc in presence of hexarelin; format: functional
Procedure, shortened: (§2)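 Infant rats given sc injection of compound at 160 µg/kg and/or hexarelin at 80 µg/kg; plasma rat GH measured (ng/mL).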

[5] = tested on: Rattus norvegicus; assay: Effect on growth hormone secretion at 160 ug/kg, sc; format: functional; procedure, shortened: as §2
[6] = tested on: Rattus norvegicus; assay: Inhibition of hexarelin induced food intake per 100 gm of body weight in rat at 320 ug/kg, sc after 2 hrs; format: functional
Procedure, shortened: (§3)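 Rats dosed subcutaneously with compound (160 µg/kg alone, or graded 20, 80, 160, 320 µg/kg) with or without hexarelin 80 µg/kg sc. Cumulative food intake at 2 and 6 h expressed as g food per 100 g body weight; % variation versus hexarelin at 6 h = 100 × (compound+hexarelin − hexarelin)/hexarelin.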

[7] = tested on: Rattus norvegicus; assay: Inhibition of hexarelin induced food intake per 100 gm of body weight in rat at 160 ug/kg, sc after 6 hrs; format: functional; procedure, shortened: as §3
[8] = tested on: Rattus norvegicus; assay: Inhibition of hexarelin induced food intake per 100 gm of body weight in rat at 80 ug/kg, sc after 6 hrs; format: functional; procedure, shortened: as §3
[9] = tested on: Rattus norvegicus; assay: Inhibition of hexarelin induced food intake per 100 gm of body weight in rat at 80 ug/kg, sc after 2 hrs; format: functional; procedure, shortened: as §3
[10] = tested on: Rattus norvegicus; assay: Inhibition of hexarelin induced food intake per 100 gm of body weight in rat at 20 ug/kg, sc after 2 hrs; format: functional; procedure, shortened: as §3
[11] = tested on: Rattus norvegicus; assay: Inhibition of hexarelin induced food intake per 100 gm of body weight in rat at 160 ug/kg, sc after 2 hrs; format: functional; procedure, shortened: as §3
[12] = tested on: Rattus norvegicus; assay: Inhibition of hexarelin induced food intake per 100 gm of body weight in rat at 20 ug/kg, sc after 6 hrs; format: functional; procedure, shortened: as §3
[13] = tested on: Rattus norvegicus; assay: Inhibition of hexarelin induced food intake per 100 gm of body weight in rat at 320 ug/kg, sc after 6 hrs; format: functional; procedure, shortened: as §3
[14] = tested on: Rattus norvegicus; assay: Effect on food intake per 100 gm of body weight in rat at 80 ug/kg, sc after 2 hrs; format: functional; procedure, shortened: as §3
[15] = tested on: Rattus norvegicus; assay: Effect on growth hormone secretion in infant rat at 80 ug/kg, sc; format: functional; procedure, shortened: as §2
[16] = tested on: Rattus norvegicus; assay: Effect on food intake per 100 gm of body weight in rat at 80 ug/kg, sc after 6 hrs; format: functional; procedure, shortened: as §3
[17] = tested on: Rattus norvegicus; assay: Inhibition of hexarelin induced food intake in rat at 80 ug/kg, sc; format: functional
[18] = molecular target: Substance-P receptor (Homo sapiens) (UniProt P25103); assay: Binding affinity at tachykinin 2 receptor at 10 uM
[19] = tested on: Rattus norvegicus; assay: Inhibition of hexarelin induced food intake in rat at 20 ug/kg, sc; format: functional
[20] = molecular target: T2, Cholecystokinin receptor type A (Homo sapiens) (UniProt P32238); assay: Binding affinity at CCK1 receptor at 10 uM
T2 sequence (whole entry): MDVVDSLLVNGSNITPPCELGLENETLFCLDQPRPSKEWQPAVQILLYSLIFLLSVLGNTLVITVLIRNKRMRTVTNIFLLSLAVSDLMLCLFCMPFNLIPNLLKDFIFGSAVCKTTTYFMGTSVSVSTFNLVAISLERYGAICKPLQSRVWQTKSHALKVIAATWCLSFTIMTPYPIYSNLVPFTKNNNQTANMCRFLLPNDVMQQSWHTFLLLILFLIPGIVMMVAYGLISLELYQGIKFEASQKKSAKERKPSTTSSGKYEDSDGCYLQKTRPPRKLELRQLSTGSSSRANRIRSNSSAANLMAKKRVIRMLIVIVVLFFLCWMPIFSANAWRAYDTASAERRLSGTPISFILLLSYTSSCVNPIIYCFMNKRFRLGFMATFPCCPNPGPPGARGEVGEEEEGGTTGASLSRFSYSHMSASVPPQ

[21] = molecular target: Vasopressin V1a receptor (Homo sapiens) (UniProt P37288); assay: Binding affinity at vasopressin 1a receptor at 10 uM
[22] = molecular target: Motilin receptor (Homo sapiens) (UniProt O43193); assay: Binding affinity at motilin receptor at 10 uM
[23] = molecular target: T1, Growth hormone secretagogue receptor type 1; assay: Agonist activity at GHSR1a expressed in CHO cells assessed as accumulation of intracellular calcium level; format: functional, cell-based; procedure, shortened: as §1

T1 sequence (Q92847 whole entry): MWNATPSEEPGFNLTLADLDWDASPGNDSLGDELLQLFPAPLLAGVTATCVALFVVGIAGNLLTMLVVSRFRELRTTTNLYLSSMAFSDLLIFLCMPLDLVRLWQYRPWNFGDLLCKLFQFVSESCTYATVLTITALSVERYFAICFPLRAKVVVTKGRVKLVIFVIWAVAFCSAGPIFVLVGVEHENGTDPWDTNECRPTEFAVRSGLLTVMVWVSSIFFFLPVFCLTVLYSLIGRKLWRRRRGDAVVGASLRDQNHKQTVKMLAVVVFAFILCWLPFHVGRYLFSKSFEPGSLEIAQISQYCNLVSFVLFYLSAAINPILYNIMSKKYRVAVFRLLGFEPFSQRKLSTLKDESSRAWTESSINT
Substance-P receptor (Homo sapiens), sequence (P25103 whole entry): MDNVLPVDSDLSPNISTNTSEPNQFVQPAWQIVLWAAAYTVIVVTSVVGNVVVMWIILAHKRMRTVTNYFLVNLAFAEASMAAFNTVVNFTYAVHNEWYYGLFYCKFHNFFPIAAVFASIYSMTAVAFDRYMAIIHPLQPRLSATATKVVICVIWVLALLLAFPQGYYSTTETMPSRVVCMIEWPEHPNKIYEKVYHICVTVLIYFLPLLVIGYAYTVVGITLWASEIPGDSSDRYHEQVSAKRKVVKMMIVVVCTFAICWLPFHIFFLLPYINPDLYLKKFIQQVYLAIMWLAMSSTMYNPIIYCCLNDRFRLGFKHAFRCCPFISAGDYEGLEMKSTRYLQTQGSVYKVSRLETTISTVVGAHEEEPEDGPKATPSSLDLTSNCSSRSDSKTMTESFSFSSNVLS
Motilin receptor (Homo sapiens), sequence (O43193 whole entry): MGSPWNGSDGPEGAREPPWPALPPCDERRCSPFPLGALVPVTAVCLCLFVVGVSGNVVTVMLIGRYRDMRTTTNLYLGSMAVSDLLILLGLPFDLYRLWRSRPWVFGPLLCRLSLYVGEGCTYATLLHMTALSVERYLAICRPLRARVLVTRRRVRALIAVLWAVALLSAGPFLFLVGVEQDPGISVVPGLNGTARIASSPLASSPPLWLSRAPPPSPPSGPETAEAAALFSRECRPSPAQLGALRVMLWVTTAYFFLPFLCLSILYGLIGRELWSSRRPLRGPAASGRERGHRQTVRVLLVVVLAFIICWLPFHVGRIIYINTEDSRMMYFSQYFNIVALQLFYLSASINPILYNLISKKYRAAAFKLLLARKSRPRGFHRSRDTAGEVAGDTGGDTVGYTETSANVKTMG
Vasopressin V1a receptor (Homo sapiens), sequence (P37288 whole entry, looked up): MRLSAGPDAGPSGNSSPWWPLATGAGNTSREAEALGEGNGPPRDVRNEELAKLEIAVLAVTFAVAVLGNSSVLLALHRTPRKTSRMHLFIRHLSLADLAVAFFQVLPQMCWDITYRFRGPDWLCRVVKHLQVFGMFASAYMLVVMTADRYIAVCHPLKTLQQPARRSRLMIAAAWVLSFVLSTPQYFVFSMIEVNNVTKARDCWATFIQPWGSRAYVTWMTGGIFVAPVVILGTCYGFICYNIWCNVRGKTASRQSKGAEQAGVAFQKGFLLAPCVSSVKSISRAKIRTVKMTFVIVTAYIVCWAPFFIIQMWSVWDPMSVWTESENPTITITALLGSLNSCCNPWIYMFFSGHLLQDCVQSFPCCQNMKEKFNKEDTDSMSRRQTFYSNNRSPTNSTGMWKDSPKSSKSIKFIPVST

Row | IC50 [1] [µM] | Kb [2] [µM] | Activity [3] [%] | Compound | other results
1 | 0.051 | 0.124 | 0 | CCc1ccc(Cn2c(CCc3ccccc3)nnc2[C@@H](Cc2c[nH]c3ccccc23)NC(=O)Cc2ccccn2)cc1 | 
2 | > 1 |  | 0 | CCc1ccc(Cn2c(CCc3ccccc3)nnc2[C@@H](Cc2c[nH]c3ccccc23)NC(=O)c2ccncc2)cc1 | 
3 | 0.108 | 0.014 | 0 | COc1ccc(Cn2c(CCc3c[nH]c4ccccc34)nnc2[C@@H](Cc2c[nH]c3ccccc23)NC(=O)C(C)(C)N)c(OC)c1 | 
4 | 0.0007 | 0.012 | 0 | COc1ccc(Cn2c(CCc3ccccc3)nnc2[C@@H](Cc2c[nH]c3ccccc23)NC(=O)c2ccccn2)cc1 | 
5 | 0.003 | 0.006 | 6 | COc1ccc(Cn2c(CCc3ccccc3)nnc2[C@@H](Cc2c[nH]c3ccccc23)NC(=O)Cc2ccccn2)cc1 | 
6 | 0.3 |  | 1 | COc1ccc(-n2c(CCc3ccccc3)nnc2[C@@H](Cc2c[nH]c3ccccc23)NC(=O)c2cnccn2)c(OC)c1 | 
7 | 0.067 | 0.513 | 0 | CCc1ccc(Cn2c(CCc3ccccc3)nnc2[C@@H](Cc2c[nH]c3ccccc23)NC(=O)c2ccccn2)cc1 | 
8 | 0.177 |  | 5 | COc1ccc(Cn2c(CCc3ccccc3)nnc2[C@@H](Cc2c[nH]c3ccccc23)NC(=O)CCc2cccnc2)cc1 | 
9 | 0.089 | 0.076 | 0 | CCc1ccc(Cn2c(CCc3ccccc3)nnc2[C@@H](Cc2c[nH]c3ccccc23)NC(=O)c2cnccn2)cc1 | 
10 | 0.058 | 0.093 | 0 | COc1ccc(Cn2c(CCc3ccccc3)nnc2[C@@H](Cc2c[nH]c3ccccc23)NC(=O)c2ccncc2)c(OC)c1 | 
11 | 0.011 | 0.005 | 0 | COc1ccc(Cn2c(CCc3ccccc3)nnc2[C@@H](Cc2c[nH]c3ccccc23)NC(=O)C(C)(C)N)cc1 | Activity [4]: 220.52 ng/mL; Activity [5]: 5.28 ng/mL
12 | 0.076 | 0.01 | 3 | COc1ccc(Cn2c(CCc3c[nH]c4ccccc34)nnc2[C@@H](Cc2c[nH]c3ccccc23)NC(=O)Cc2ccncc2)cc1 | 
13 | 0.0018 | 0.019 | 0 | COc1ccc(Cn2c(CCc3c[nH]c4ccccc34)nnc2[C@@H](Cc2c[nH]c3ccccc23)NC(=O)c2ccccn2)c(OC)c1 | 
14 | 0.049 | 0.129 | 0 | CCc1ccc(-n2c(CCc3c[nH]c4ccccc34)nnc2[C@@H](Cc2c[nH]c3ccccc23)NC(=O)c2ccccn2)cc1 | 
15 | 0.06 | 0.017 | 0 | COc1ccc(Cn2c(CCc3ccccc3)nnc2[C@@H](Cc2c[nH]c3ccccc23)NC(=O)C(C)(C)N)c(OC)c1 | 
16 | 0.16 |  | 0 | O=C(N[C@H](Cc1c[nH]c2ccccc12)c1nnc(CCc2c[nH]c3ccccc23)n1-c1ccccc1)c1ccccn1 | 
17 | 0.0185 | 0.097 | 0 | COc1ccc(Cn2c(CCc3c[nH]c4ccccc34)nnc2[C@@H](Cc2c[nH]c3ccccc23)NC(=O)c2cnccn2)c(OC)c1 | Activity [6]: 0.2 g; Activity [7]: 0.31 g; Activity [4]: 173.61 ng/mL; Activity [8]: 0.23 g; Activity [9]: 0.23 g; Activity [10]: 0.66 g; Activity [11]: 0.29 g; Activity [12]: 0.66 g; inhibition in vivo at 0.02 mg/kg ([12]; Rattus norvegicus, sc, 6 h): 47%; Activity [13]: 0.21 g; Activity [5]: 15.32 ng/mL

Row | IC50 [1] [µM] | Kb [2] [µM] | Activity [3] [%] | Compound | other results
18 | 0.105 |  | 0 | O=C(N[C@H](Cc1c[nH]c2ccccc12)c1nnc(CCc2ccccc2)n1-c1ccccc1)c1ccccn1 | 
19 | 0.7 |  | 0 | O=C(Cc1ccccn1)N[C@H](Cc1c[nH]c2ccccc12)c1nnc(CCc2ccccc2)n1-c1ccccc1 | 
20 | > 1 |  | 20 | COc1ccc(Cn2c(CCc3ccccc3)nnc2[C@@H](Cc2c[nH]c3ccccc23)NCc2ccccc2)c(OC)c1 | 
21 | 0.0019 | 0.102 | 0 | COc1ccc(Cn2c(CCc3c[nH]c4ccccc34)nnc2[C@@H](Cc2c[nH]c3ccccc23)NC(=O)c2ccccn2)cc1 | 
22 |  |  |  | Cc1[nH]c2ccccc2c1C[C@@H](NC(=O)[C@@H](N)Cc1c[nH]cn1)C(=O)N[C@@H](C)C(=O)N[C@@H](Cc1c[nH]c2ccccc12)C(=O)N[C@H](Cc1ccccc1)C(=O)N[C@@H](CCCCN)C(N)=O [EXAMORELIN] (H-H[dTrp(2-Me)]AW[dF]K-NH2) | Activity [14]: 1.06 g; Activity [15]: 253.82 ng/mL; Activity [16]: 1.45 g
23 | 0.48 |  | 3 | CCc1ccc(Cn2c(CCc3ccccc3)nnc2[C@@H](Cc2c[nH]c3ccccc23)NC(=O)Cc2cccnc2)cc1 | 
24 | 0.034 | 0.014 | 0 | COc1ccc(Cn2c(CCc3c[nH]c4ccccc34)nnc2[C@@H](Cc2c[nH]c3ccccc23)NC(=O)Cc2ccccn2)c(OC)c1 | 
25 | 0.14 | 0.14 | 4 | COc1ccc(Cn2c(CCc3c[nH]c4ccccc34)nnc2[C@@H](Cc2c[nH]c3ccccc23)NC(=O)[C@H]2CCCC[C@H]2N)c(OC)c1 | 
26 | 0.029 | 0.093 | 3 | COc1ccc(Cn2c(CCc3ccccc3)nnc2[C@@H](Cc2c[nH]c3ccccc23)NC(=O)Cc2cccnc2)cc1 | 
27 | 0.0011 | 0.025 | 0 | COc1ccc(Cn2c(CCc3ccccc3)nnc2[C@@H](Cc2c[nH]c3ccccc23)NC(=O)c2ccccn2)c(OC)c1 | Activity [6]: 1.23 g; Activity [7]: 0.21 g; inhibition in vivo at 0.08 mg/kg [17]: -98%; Activity [4]: 138.39 ng/mL; Activity [8]: 0.02 g; Activity [9]: 0.02 g; Activity [18]: Active; inhibition in vivo at 0.02 mg/kg [19]: -44%; Activity [10]: 0.56 g; Activity [11]: 0.21 g; Activity [20]: Active; Activity [21]: Active; Activity [12]: 0.56 g; Activity [13]: 1.23 g; Activity [22]: Active; Activity [5]: 13.06 ng/mL
28 | 0.0006 |  |  | COc1ccc(Cn2c(CCc3c[nH]c4ccccc34)nnc2[C@@H](Cc2c[nH]c3ccccc23)NC(=O)C2CCNCC2)cc1 | EC50 [23]: 0.0016 µM
29 | 0.061 | 0.041 | 4 | O=C(Cc1ccccn1)N[C@H](Cc1c[nH]c2ccccc12)c1nnc(CCc2c[nH]c3ccccc23)n1Cc1ccccc1 | 
30 | 0.033 | 0.065 | 0 | COc1ccc(-n2c(CCc3ccccc3)nnc2[C@@H](Cc2c[nH]c3ccccc23)NC(=O)c2ccccn2)c(OC)c1 | 
31 | 0.27 |  | 6 | COc1ccc(Cn2c(CCc3ccccc3)nnc2[C@@H](Cc2c[nH]c3ccccc23)NC(=O)Cc2ccncc2)cc1 | 
32 | 0.22 |  | 0 | COc1ccc(Cn2c(CCc3ccccc3)nnc2[C@@H](Cc2c[nH]c3ccccc23)NC(=O)c2ccncc2)cc1 | 
33 | 0.0118 |  | 31 | COc1ccc(Cn2c(CCc3ccccc3)nnc2[C@@H](Cc2c[nH]c3ccccc23)NC(=O)c2ccccc2)c(OC)c1 | EC50 [23]: 0.016 µM
34 | 0.096 | 0.034 | 0 | CCc1ccc(-n2c(CCc3c[nH]c4ccccc34)nnc2[C@@H](Cc2c[nH]c3ccccc23)NC(=O)Cc2ccccn2)cc1 | 
